Compound activity (PubChem BioAssay)
NPR2 activator: human GC-B receptor activators, primary screen, HEK293 GC-B cells, cGMP TR-FRET, EC30 CNP; Atrial natriuretic peptide receptor 2 (Homo sapiens), P20594; 0% at EC30 CNP, 100% saturating CNP; activation, % at 10 µM; hit rate 0.11% among 370,000;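 active means activation at 10 µM reaching about 35% in either raw or pattern-adjusted values, limit read from the data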
Target sequence (P20594 whole entry, looked up): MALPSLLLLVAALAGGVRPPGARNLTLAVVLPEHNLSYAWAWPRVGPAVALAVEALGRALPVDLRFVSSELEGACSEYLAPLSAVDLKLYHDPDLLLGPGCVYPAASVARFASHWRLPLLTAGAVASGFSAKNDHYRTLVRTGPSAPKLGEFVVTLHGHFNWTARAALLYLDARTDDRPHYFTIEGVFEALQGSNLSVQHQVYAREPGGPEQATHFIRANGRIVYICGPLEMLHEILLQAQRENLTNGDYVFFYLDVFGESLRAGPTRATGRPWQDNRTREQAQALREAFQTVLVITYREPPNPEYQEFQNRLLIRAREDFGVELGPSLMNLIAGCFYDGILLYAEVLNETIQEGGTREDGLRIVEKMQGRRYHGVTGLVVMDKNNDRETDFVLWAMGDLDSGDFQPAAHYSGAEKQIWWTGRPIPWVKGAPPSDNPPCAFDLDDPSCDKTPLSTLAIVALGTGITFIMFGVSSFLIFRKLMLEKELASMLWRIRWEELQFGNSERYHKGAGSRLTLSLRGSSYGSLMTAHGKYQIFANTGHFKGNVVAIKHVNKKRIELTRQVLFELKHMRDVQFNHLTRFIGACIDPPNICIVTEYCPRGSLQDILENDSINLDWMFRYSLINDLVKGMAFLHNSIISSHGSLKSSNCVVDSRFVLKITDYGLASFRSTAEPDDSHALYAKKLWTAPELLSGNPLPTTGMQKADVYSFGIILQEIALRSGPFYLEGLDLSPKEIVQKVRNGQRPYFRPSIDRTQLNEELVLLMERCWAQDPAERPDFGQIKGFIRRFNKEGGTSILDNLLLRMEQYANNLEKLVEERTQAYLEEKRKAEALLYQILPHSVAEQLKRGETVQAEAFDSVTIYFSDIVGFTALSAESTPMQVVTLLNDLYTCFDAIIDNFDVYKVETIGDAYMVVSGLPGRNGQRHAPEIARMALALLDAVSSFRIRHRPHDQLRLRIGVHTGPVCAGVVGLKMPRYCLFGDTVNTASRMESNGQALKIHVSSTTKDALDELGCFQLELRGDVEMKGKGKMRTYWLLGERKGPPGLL
Arr AP2 block: inhibitors of beta-arrestin/AP2 binding, primary screen, biochemical, GPCR trafficking, flow cytometry; beta-arrestin 1 C-terminal peptide binding to AP2 beta2-adaptin appendage (human); FITC-arrestin peptide / GST-AP2 beads; AP2 beta2 appendage carries R879A mutation; inhibition, % at 10 µM; hit rate 0.31% among 340,000; AID 504490, 2011;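 active means inhibition above a set limit, near 3 SD of compounds lacking own fluorescence, cut at about 54% in these data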;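 further: plate controls were DMSO wells for no effect and 5 µM unlabelled arrestin peptide for full effect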
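Assay system: GST-AP2 R879A bound to glutathione beads, E. coli-expressed; Medium: PBS with 0.05% Tween 20 and 0.1% BSA; Also added: fluorescein-tagged arrestin peptide at 50 nM final; Timing: 12 min plus 1 h, RT; Measured by: flow cytometry, FL1 (488/535 nm); Evaluation: percent drop in bead-associated FITC signal.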
GC-A act: GC-A stimulated cGMP production enhancers – HEK293 GC-A cells, cGMP TR-FRET, EC30 ANP, primary screen; 0% at EC30 ANP, 100% saturating ANP; activation, % at 10 µM; hit rate 0.14% among 370,000; AID 1671463, 2021; in the data active means activation above about 40%
GalR3 antagonist: GalR3 antagonists in HEK293 cells, primary screen, cell-based, fluorescence readout. Galanin receptor type 3 (Homo sapiens), O60755. HEK293 GalR3-CNG cAMP membrane potential fluorescence; galR3 body fused to GalR1 C-terminus. inhibition, % at 3 µM. hit rate 0.44% among 360,000;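 active means inhibition above the screen-wide average plus 3 SD, cut at about 13% in these data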;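 further: forskolin and galanin both at EC90 stimulate the cells; cAMP rise reported by CNG channel membrane potential dye signal; 0% = forskolin plus galanin with DMSO and 100% = forskolin alone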
Active calls of the source: *; . = no result shown. Shown are actives, neighbours in structure and some others; about 0.94% of the full set was active somewhere.

SMILES | NPR2 activator | Arr AP2 block | GC-A act | GalR3 antagonist
O=C(CSc1ncnc2scc(-c3ccccc3)c12)N1CCN(c2ccccc2F)CC1 | -2 | 3 | -1 | -7
Cc1cccc(Cl)c1NC(=O)N(C)c1ccccc1 | -16 | . | -6 | -3
O=C(Nc1nc2c(Cl)ccc(Cl)c2s1)C1CC1 | -6 | 3 | 61* | .
CCCCCCCCNc1ncnc2ccccc12 | . | 3 | . | .
Cc1c(C(C)C)c(=O)n(-c2ccc(S(=O)(=O)N3CCOCC3)cc2)n1C | 2 | 11 | 1 | 2
Cc1nn(C)c(C)c1CN(Cc1nc(CCC(C)C)no1)C(C)C | -1 | -13 | 1 | 92*
Fc1cccc(Cl)c1/C=N/Nc1ccccn1 | 1 | 11 | -6 | 2
CCn1ncc2c(=O)c(C(=O)c3ccccc3)c[nH]c21 | 1 | . | 0 | -7
C=CCN1[C@H](C#N)[C@@H](c2ccc(Br)cc2)[C@H]1CO | 7 | . | -2 | .
O=C(Nc1nc2c(Br)cc(Br)cc2c(=O)s1)c1ccco1 | 35* | -22 | 78* | -4
O=C(C(=Cc1ccc(F)cc1)c1ccccc1)c1ccc(O)cc1 | 3 | 27 | 68* | -3
N#Cc1c(N)n(-c2ccc(N)cc2)c2nc3ccccc3nc12 | -7 | -13 | -4 | -4
CCC(C)CNC(=O)CSc1nnc(-c2cccnc2)n1C1CCCCC1 (centres undefined) | 2 | . | -1 | .
CCN1CCS/C1=C\C=C\C1=[N+](CC)CCS1 | -10 | -40 | -11 | 15*
N#CCC[C@@H]1CC[C@]2(CCCN(C(=O)C3CCCC3)C2)O1 | -1 | . | 0 | .
CCOCCCNC(=O)/C(C#N)=C/c1ccc(Cl)c([N+](=O)[O-])c1 | 5 | 52 | 55* | -10
COCCNc1nc2c(-c3cccc(C(F)(F)F)c3)nnn2c2ccccc12 | 42* | 2 | 39 | -10
O=C(NNC(=O)c1ccccc1-c1ccccc1C(=O)O)c1ccccc1 | 3 | 10 | 3 | -4
Cc1ccc(N2C(=O)c3cccc([N+](=O)[O-])c3C2=O)cc1C | 34 | 36 | 72* | 0
CCOC(=O)C1=C(COC(=O)c2ccccc2[N+](=O)[O-])NC(=O)NC1C (centres undefined) | -1 | 0 | 2 | -3
CC(C)Nc1ccc(Nc2ccnc3cc4ccccc4cc23)cc1 | -3 | 25 | 15 | -2
Cc1ccc(Cc2c(-c3ccc(Cl)cc3)nc3cc(C)ccn23)cc1 | 48* | . | 36 | -7
C[C@H]1CCCN1c1ccc2c(c1)OCCCN(C1CC1)S2(=O)=O | 1 | . | -1 | .
Cc1cc(C)nc(/N=C(\N)Nc2ccc(S(=O)(=O)O)cc2)n1 | -4 | -17 | 5 | -4
CCC12CN(C(=O)c3ccc(OC)cc3)CC(CC)(CN(C(=O)c3ccc(OC)cc3)C1)C2=O | 75* | -9 | -4 | -2
SMILES | NPR2 activator | Arr AP2 block | GC-A act | GalR3 antagonist
C=CCN=C1NC(c2ccc(F)cc2)C(C(=O)OC)=C(C)N1C (centres undefined) | 5 | . | -1 | -1
COc1ccc(-c2cc(C#N)nc(Cl)n2)cc1 | 20 | 20 | 78* | -3
O=C(CSC1=NCCS1)Nc1ccc2ccccc2c1 | 4 | 18 | 4 | -3
O=C(COC(=O)Cc1c(Cl)cccc1Cl)NCC1CCCO1 (centres undefined) | 2 | 12 | 1 | 14*
CC1(C)CC(=O)C2=C(C1)NC(Nc1nc3ccccc3o1)=NC2c1ccccn1 (centres undefined) | 2 | 27 | 46* | -5
COc1cc2c(cc1OC)-c1cc(N3CCc4ccccc43)nc(=O)n1CC2 | 15 | 31 | 11 | 8
CCOC(=O)C(C(=O)OCC)c1cc(Br)c2noc3c2c1C(=O)c1ccccc1-3 | -35 | 94* | -47 | 3
CC(C)CCNc1nnnc2c1sc1nc(N3CCOCC3)c3c(c12)CC(C)(C)SC3 | 57* | 4 | 52* | -1
COC(=O)c1cc(NC(=O)CN(c2ccc3c(c2)OCO3)S(C)(=O)=O)ccc1Cl | -2 | -6 | -4 | -5
N=C1C(c2nc3ccccc3s2)=C(O)CN1Cc1ccccc1 | -16 | 7 | 46* | -8
CC1(C)Cc2c(c(N3CCOCC3)nc3sc4c(NCC5CCCO5)nnnc4c23)CS1 (centres undefined) | 49* | -3 | 39 | 4
CCCCS(=O)(=O)N1CCCc2nc(-c3ccccc3)ccc21 | 3 | . | -2 | -6
CCN(CC)c1ncnc2c1cnn2Cc1ccc(C)cc1 | 38* | 25 | 27 | -9
CC1(C)NC(=O)N(CC(=O)Nc2nc(-c3ccc(F)cc3)cs2)C1=O | 7 | 2 | 48* | -6
COc1cccc(N(C)C(=O)[C@@H](C2CC2)[C@@H](O)c2ccc3ccccc3c2)c1 | -1 | . | -1 | .
O=C1NN(c2ccccc2)C(=O)/C1=C\c1cccc(OC(=O)c2cccs2)c1 | 12 | 5 | 41* | -1
O=C(Cn1nnc(-c2ccccc2F)n1)OCC(=O)c1ccccc1 | -3 | 3 | 5 | -2
Cc1ccc(Cn2ncc3c(NN)ncnc32)cc1 | 1 | -2 | 3 | -11
CCOC(=O)/C(=C\c1ccc(Cl)cc1)c1nc2sc(C)c(C)c2c(=O)[nH]1 | -14 | 3 | -28 | 14*
CC(C)(C)n1ncc2c(=O)n(Cc3c(F)cccc3Cl)cnc21 | 40* | 3 | 28 | -3
Cc1ccc(Cn2c(=O)c3ccccc3n3nc(C)cc23)cc1 | 36* | 21 | 25 | -4
CC1(C)Cc2c(c(N3CCOCC3)nc3sc4c(NCCN5CCOCC5)nnnc4c23)CS1 | 42* | -14 | 44* | -6
Cn1c(=O)c2cc(NC(=O)Cc3cccnc3)ccc2n1-c1ccc2ccccc2c1 | 68* | . | 47* | -2
O=C(N[C@H](Cc1ccccc1)C(=O)N(CCC1=CCCCC1)CC1CC1)[C@H]1O[C@@H](n2ccc(=O)[nH]c2=O)[C@H](O)[C@@H]1O | 4 | . | 1 | -7
O=C(NC1CC2CCCC(C1)N2C(=O)NCc1ccccc1)C1CC1 (centres undefined) | 6 | 20 | 1 | -4
SMILES | NPR2 activator | Arr AP2 block | GC-A act | GalR3 antagonist
CCn1c(SCC(=O)Nc2cc(C)on2)nc2c([nH]c3ccccc32)c1=O | -1 | 11 | 59* | -2
Cc1cc(NCc2ccccc2)n2ncc(-c3ccccc3)c2n1 | -2 | -18 | 2 | -3
COc1ccc(CC(=O)Nc2sc3c(c2C#N)CC(C)(C)NC3(C)C)cc1OC | 37* | 30 | 31 | -3
Cc1ccc(Cc2c(-c3ccc(C)cc3)nc3cc(C)ccn23)cc1 | 29 | . | 29 | -9
CCCC[C@H]1C2CC(OC(=O)Nc3cccc(F)c3)C(C2)[C@H]2CCCCN21 (some centres undefined) | 7 | . | -1 | .
CCNC(=S)N/N=C/c1cn(Cc2ccccc2F)c2ccccc12 | 44* | 3 | 41* | -7
